CHRM5 agonist: human M5 muscarinic receptor agonists, primary screen, CHO-K1 cells, Fluo-8 calcium fluorescence; Muscarinic acetylcholine receptor M5 (Homo sapiens), P08912; CHO-K1 hM5 cells; 0% DMSO wells, 100% maximal acetylcholine response; activation, % at 3 µM; 360,000 compounds, 0.19% hits; AID 624037, 2012;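 active = activation above the run's mean over test compounds plus 3 SD, cut at about 23% in these data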;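 also: signal is peak over basal fluorescence ratio across the kinetic read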
Target sequence (P08912 whole entry, looked up): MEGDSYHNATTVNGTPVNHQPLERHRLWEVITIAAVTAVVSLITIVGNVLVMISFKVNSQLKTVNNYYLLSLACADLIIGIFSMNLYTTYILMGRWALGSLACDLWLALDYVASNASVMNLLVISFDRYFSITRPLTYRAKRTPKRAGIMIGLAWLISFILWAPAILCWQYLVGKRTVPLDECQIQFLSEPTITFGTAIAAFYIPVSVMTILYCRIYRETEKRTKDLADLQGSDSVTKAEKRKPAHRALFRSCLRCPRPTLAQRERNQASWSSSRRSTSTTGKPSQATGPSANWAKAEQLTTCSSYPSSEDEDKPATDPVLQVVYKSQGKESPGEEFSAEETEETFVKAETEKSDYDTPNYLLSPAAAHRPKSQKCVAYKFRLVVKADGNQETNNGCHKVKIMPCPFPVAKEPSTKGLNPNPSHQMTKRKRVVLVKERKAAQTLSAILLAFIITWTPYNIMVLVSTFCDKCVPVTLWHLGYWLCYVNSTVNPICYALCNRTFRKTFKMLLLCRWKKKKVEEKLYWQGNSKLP
CHRM4 PAM: human M4 muscarinic receptor positive allosteric modulators, primary screen, CHO-K1 cells, Fluo-8 calcium fluorescence. Muscarinic acetylcholine receptor M4 (Homo sapiens), P08173. CHO-K1 hM4/Gqi5, ACh EC20; 0% = ACh EC20, 100% = maximal ACh. activation, % at 3 µM. 360,000 compounds, 0.4% hits. AID 624126, 2012;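 active = activation above its plate's cutoff, the mean activation of sample wells plus 3 SD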
M4 ag: human M4 muscarinic receptor agonists, primary screen, CHO-K1 cells, Fluo-8 calcium fluorescence. Muscarinic acetylcholine receptor M4 (Homo sapiens), P08173. CHO-K1 hM4/Gqi5; vehicle 0%, full acetylcholine response 100%. activation, % at 3 µM. 360,000 compounds, 0.14% hits;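 active = activation above the run mean over all test wells plus 3 SD, cut at about 32% in these data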;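 also: peak over basal fluorescence ratio per well then scaled between controls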
CHRM5 antagonist: human M5 muscarinic receptor antagonists, primary screen, CHO cells, Fluo-8 calcium fluorescence; 360,000 compounds, 0.59% hits; CHO-hM5 cells, ACh EC80; inhibition, % at 3 µM; AID 624040, 2012; Muscarinic acetylcholine receptor M5 (Homo sapiens), P08912;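 active = inhibition above a per-plate cutoff, the mean of that plate's test compounds plus 3 SD, cut at about 27% in these data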
CHRM5 PAM: human M5 muscarinic receptor positive allosteric modulators, primary screen, CHO-K1 cells, Fluo-8 calcium fluorescence | Muscarinic acetylcholine receptor M5 (Homo sapiens), P08912 | CHO-K1 hM5, ACh EC20 PAM; 0% = ACh EC20, 100% = ACh EC100 | activation, % at 3 µM | 360,000 compounds, 0.3% hits | AID 624038, 2012;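 active = activation above the run cutoff, the mean activation of all test compounds plus 3 SD, cut at about 18% in these data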
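system = human M5 receptor in CHO-K1 cells | reagent = EC20 acetylcholine as agonist stimulus | compound dosing = single-point, 3 µM nominal | incubation = Fluo-8 loading 80 min at 37 °C plus 30 min room temperature | detection = Fluo-8 calcium dye fluorescence, kinetic read | benchmarks = low control EC20 acetylcholine (0%), high control EC100 acetylcholine (100%)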
M4 antag: human M4 muscarinic receptor antagonists, primary screen, CHO cells, Fluo-8 calcium fluorescence | inhibition, % at 3 µM | Muscarinic acetylcholine receptor M4 (Homo sapiens), P08173 | 360,000 compounds, 0.73% hits | CHO-hM4 cells, ACh EC80 | AID 624125, 2012;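 active = inhibition above its plate's cutoff, the mean inhibition of sample wells plus 3 SD, cut at about 27% in these data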
Hits are given with their value; – = inactive. Only some compounds are listed: those with a hit (about 1.8% of all), similar ones and a draw of the others.

SMILES | CHRM5 agonist | CHRM4 PAM | M4 ag | CHRM5 antagonist | CHRM5 PAM | M4 antag
CCCCCn1c(CNC(=O)CCC)nc2ccccc21 | – | – | – | – | – | –
COc1cc(CN2CCC(n3nccc3NC(=O)c3ccccc3OC)CC2)ccc1F | – | – | – | – | – | –
CCCC(=O)N/N=C1\CS(=O)(=O)N(C)c2ccsc21 | – | – | – | – | – | 51
Clc1cccc2sc(N3CCOCC3)nc12 | – | – | – | – | 26 | –
COc1ccc(C)c2sc(NC(=O)C3=COCCO3)nc12 | – | 36 | – | – | – | –
CC(C)(O)C#Cc1ccc(CN2CCN(C3CCCCC3)C(CCO)C2)s1 (configuration not stated) | – | – | – | – | – | 27
CCOC(=O)Cc1cc(=O)n2[nH]c(C(C)(C)C)cc2n1 | – | – | – | – | – | –
CCC1CCCCN1C(=O)Cn1c(=O)n(CCCC(=O)NCc2ccco2)c(=O)c2sccc21 (configuration not stated) | – | – | – | – | – | –
COc1ccc(-c2nc(CS(=O)(=O)CC(=O)NCc3ccc4c(c3)OCO4)c(C)o2)cc1 | – | – | – | – | 26 | –
O=[N+]([O-])c1ccc(SCc2ccncc2)nc1 | – | – | – | – | – | –
CCN(CC)CCNC(=O)C12CC3CC(CC(C3)C1)C2 | – | – | – | – | – | 41.8
C/C(=N\Nc1c(F)c(F)c(Br)c(F)c1F)c1ccncc1 | – | 14.7 | – | – | – | –
COc1ccc(N(C(=O)Cn2nnc3ccccc32)C(C(=O)NCc2ccco2)c2ccncc2)cc1 (configuration not stated) | – | – | – | – | – | –
Cc1ccc(Nc2cc(C)nn2-c2nc(C)cc(=O)[nH]2)cc1 | – | – | – | 40.7 | – | 58.8
COc1ccc(CC(=O)NC(c2ccccc2)c2ccc(C)cc2)c(OC)c1 (configuration not stated) | – | – | – | – | – | –
COCC(C)NS(=O)(=O)c1ccc(NC(=O)c2ccccn2)cc1 (configuration not stated) | – | – | – | 30.2 | – | –
CCOC(=O)C1CCCN(CC(=O)Nc2cc(C)cc(C)c2)C1 (configuration not stated) | – | – | – | – | – | –
Cc1nn(CCCC(=O)Nc2cccnc2Cl)c(C)c1[N+](=O)[O-] | – | – | – | – | – | 28.8
Cc1cccc2sc(N(CCCN(C)C)C(=O)c3ccc(Cl)s3)nc12 | – | – | – | – | – | –
N#C/C(=N/Nc1ccc([N+](=O)[O-])cc1)C(=N)N1CCCCC1 | – | – | – | – | – | –
CC(C)(C)OC(=O)NC1CC2CCCC(C1)N2Cc1ccccc1 (configuration not stated) | – | – | – | – | – | 83
O=C(c1cc(=O)[nH]c2ccccc12)N1CCN(S(=O)(=O)c2ccc(Cl)cc2)CC1 | – | – | – | 27.1 | – | –
Cn1c(-c2ccc3c(c2)OCO3)cnc1NCc1ccccc1 | – | – | – | – | – | –
CCN(CC)S(=O)(=O)c1ccc(NC(=O)Nc2cccc(C(F)(F)F)c2)cc1 | – | – | – | 29.8 | – | –
CCCN1C(=O)/C(=C/c2ccc(N3CCOCC3)cc2)NC1=S | – | – | – | – | – | –
SMILES | CHRM5 agonist | CHRM4 PAM | M4 ag | CHRM5 antagonist | CHRM5 PAM | M4 antag
COc1ccc(-c2ccc(C(=O)NCc3ccc(F)c(F)c3)c3occc23)c(C)c1 | – | – | – | – | – | –
CC1(c2ccc(OC(F)F)cc2)NC(=O)N(CC(=O)Nc2cccnc2Cl)C1=O (configuration not stated) | 43.3 | – | – | – | – | –
c1ccc(-c2nnc(-c3ccccc3)o2)cc1 | – | – | – | – | – | –
CCOC(=O)[C@H]1[C@H]2COc3ccc(Cl)cc3[C@@H]2N2C(=O)CN(CC3CCCO3)C(=O)[C@@]12C (some centres not stated) | – | – | – | – | – | –
C=C1C(=O)C23C(O)C1CCC2C12CCCC(C)(COC(C)=O)C1C(O)C3(O)OC2 (configuration not stated) | – | – | – | – | – | 42
COc1ccc(S(=O)(=O)N2CCOCC2)cc1NC(=O)CCCOc1ccc(Cl)cc1C | – | – | – | – | – | –
CCCOc1ccc(C(=O)NC(=S)NNC(=O)c2c(-c3ccccc3)noc2C)cc1 | – | – | 32 | – | – | –
O=C(NCc1ccc(Cl)cc1)C1CCC(=O)N(C2CCCCCC2)C1 (configuration not stated) | – | – | – | – | – | –
CCOc1ccc(N(CC(=O)N2CCCCCC2)S(C)(=O)=O)cc1 | – | – | – | – | – | –
C[C@H](CO)N1C[C@H](C)[C@H](CN(C)S(=O)(=O)c2cccs2)Oc2ccc(NC(=O)Nc3ccc4c(c3)OCO4)cc2CC1=O | – | – | – | – | – | 40.7
CC(=O)Nc1ccc(NC(=O)CSc2nc3[nH]ncc3c(=O)n2-c2ccccc2)cc1 | – | 20.3 | – | – | – | –
O=C(NCc1ccccc1)C1=C[C@H](c2coc3ccccc3c2=O)C[C@H](OCCCCO)O1 | – | – | – | – | – | –
COc1ccc(C(=O)Nn2c(SCc3ccc([N+](=O)[O-])cc3)nc3ccccc3c2=O)cc1 | – | – | – | – | 18 | –
Cc1ccc2c(C)c(C(=O)Nc3ccc(S(N)(=O)=O)cc3)oc2c1C | – | – | – | – | 27 | –
O=C(C1CCN(S(=O)(=O)c2cnc[nH]2)CC1)N1CCN(c2ccc([N+](=O)[O-])cc2)CC1 | – | 14 | – | – | – | –
O=C1CN(c2ccccc2Cl)C(=O)CN1c1ccccc1Cl | – | – | – | – | – | –
COc1cc(OC)nc(NC(=O)NS(=O)(=O)c2ccc(F)cc2)n1 | – | – | – | – | – | –
O=C(NCCc1cccc(Cl)c1)c1cccc(-n2cnnn2)c1 | – | – | – | – | – | –
